# Experiments:
# [1] = biological target: T1, Cytochrome P450 1A2 (Homo sapiens, UniProt P05177); test: Inhibition of CYP1A2 in human liver microsomes assessed as reduction in acetaminophen metabolite formation incubated for 30 mins in presence of NADPH by LC-MS/MS analysis; type: ADME, Microsome
# T1 sequence (P05177 whole entry): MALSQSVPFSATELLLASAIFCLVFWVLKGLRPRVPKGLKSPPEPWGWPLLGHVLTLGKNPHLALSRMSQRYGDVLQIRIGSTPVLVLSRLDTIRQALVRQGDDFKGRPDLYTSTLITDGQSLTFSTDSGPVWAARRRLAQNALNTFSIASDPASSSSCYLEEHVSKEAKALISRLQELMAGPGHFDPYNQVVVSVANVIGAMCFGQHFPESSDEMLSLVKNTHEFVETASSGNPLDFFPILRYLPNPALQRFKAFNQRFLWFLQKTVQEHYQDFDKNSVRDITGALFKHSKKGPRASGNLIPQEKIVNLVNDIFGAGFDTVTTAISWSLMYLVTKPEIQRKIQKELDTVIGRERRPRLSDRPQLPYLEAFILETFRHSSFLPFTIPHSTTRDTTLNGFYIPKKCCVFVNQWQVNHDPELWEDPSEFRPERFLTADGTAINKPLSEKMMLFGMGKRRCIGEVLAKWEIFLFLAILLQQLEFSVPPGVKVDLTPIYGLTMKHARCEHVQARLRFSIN
# [2] = biological target: Renin (Homo sapiens, UniProt P00797); test: Inhibition of human renin preincubated for 5 mins followed by substrate addition by fluorometer analysis
# Sequence of Renin (P00797 whole entry): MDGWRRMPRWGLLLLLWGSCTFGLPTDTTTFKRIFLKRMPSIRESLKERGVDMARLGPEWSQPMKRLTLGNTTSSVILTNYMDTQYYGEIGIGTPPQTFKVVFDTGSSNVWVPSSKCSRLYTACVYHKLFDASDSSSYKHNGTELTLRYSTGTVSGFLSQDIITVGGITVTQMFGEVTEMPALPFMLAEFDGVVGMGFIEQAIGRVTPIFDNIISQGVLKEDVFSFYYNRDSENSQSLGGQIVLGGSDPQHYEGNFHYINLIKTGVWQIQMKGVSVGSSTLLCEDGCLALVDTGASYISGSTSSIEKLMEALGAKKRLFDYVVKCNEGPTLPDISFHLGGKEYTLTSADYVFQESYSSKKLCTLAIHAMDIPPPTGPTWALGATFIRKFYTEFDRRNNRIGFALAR
# [3] = Clearance in Beagle dog assessed as liver blood flow at 1 mg/kg, iv measured upto 24 hrs by LC-MS analysis; type: ADME, organism-based, Canis lupus familiaris; conditions: in vivo
# [4] = biological target: Coagulation factor XI (Homo sapiens, UniProt P03951); test: Inhibition of human factor 11a preincubated for 5 mins followed by substrate addition by fluorometer analysis
# Sequence of Coagulation factor XI (P03951 19-387 limits assumed): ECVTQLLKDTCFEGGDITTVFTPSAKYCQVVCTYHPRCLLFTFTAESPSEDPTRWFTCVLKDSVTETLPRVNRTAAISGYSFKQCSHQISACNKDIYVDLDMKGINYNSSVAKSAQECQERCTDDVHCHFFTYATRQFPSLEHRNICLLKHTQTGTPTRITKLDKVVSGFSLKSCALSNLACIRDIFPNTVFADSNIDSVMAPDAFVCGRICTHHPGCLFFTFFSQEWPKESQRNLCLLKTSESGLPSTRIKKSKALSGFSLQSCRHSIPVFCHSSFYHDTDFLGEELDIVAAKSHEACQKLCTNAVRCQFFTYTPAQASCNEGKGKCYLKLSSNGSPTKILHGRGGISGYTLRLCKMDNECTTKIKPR
# Sequence of Coagulation factor XI (P03951 388-625 limits assumed): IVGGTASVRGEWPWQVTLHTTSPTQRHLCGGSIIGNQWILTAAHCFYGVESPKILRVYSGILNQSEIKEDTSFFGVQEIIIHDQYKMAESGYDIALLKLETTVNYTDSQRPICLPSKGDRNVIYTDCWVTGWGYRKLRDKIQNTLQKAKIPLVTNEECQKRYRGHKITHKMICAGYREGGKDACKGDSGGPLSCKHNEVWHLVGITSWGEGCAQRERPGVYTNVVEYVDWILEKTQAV
# Outline: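 Enzyme from the selectivity panel of serine proteases, typically purified from human plasma. The inhibitor was preincubated with the enzyme for 5 min before a protease-specific fluorogenic substrate was added. Substrate cleavage was followed kinetically. IC50 came from a four-parameter logistic fit to the normalized rate of fluorescence increase.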
# [5] = Thermodynamic solubility of the compound in FaSSGF at 100 mg/ml at pH 1.6 measured after 4 hrs; conditions: pH 1.6, 4 h
# [6] = Oral bioavailability in Sprague-Dawley rat at 10 mg/kg measured upto 24 hrs by LC-MS analysis; type: ADME, organism-based; conditions: in vivo
# Outline: (§1)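 Male Sprague-Dawley rats, two per route, single dose. IV: 1 mg/kg given as 1 mL/kg of a nominal 1 mg/mL formulation in vehicle. PO: 10 mg/kg given as 5 mL/kg of a 2 mg/mL formulation. PK parameters from noncompartmental analysis. Clearance expressed relative to rat liver blood flow of 80 mL/min/kg.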
# [7] = biological target: Prothrombin (Homo sapiens, UniProt P00734); test: Inhibition of human thrombin preincubated for 5 mins followed by substrate addition by fluorometer analysis
# Outline: (§2)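 Each protease (commercial, typically purified from human plasma) was preincubated with inhibitor for 5 min, then a fluorogenic substrate specific to that enzyme was added. Cleavage was followed kinetically by fluorometry. IC50 came from a four-parameter logistic fit to the normalized rate of fluorescence increase.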
# [8] = Clearance in Beagle dog blood at 1 mg/kg, iv measured upto 24 hrs by LC-MS analysis; type: ADME, organism-based, Canis lupus familiaris; conditions: whole blood
# [9] = biological target: Voltage-gated inwardly rectifying potassium channel KCNH2 (Homo sapiens, UniProt Q12809); test: Inhibition of hERG expressed in CHO cells by whole cell patch clamp assay; type: toxicity, cell-based
# Sequence of Voltage-gated inwardly rectifying potassium channel KCNH2 (Q12809 whole entry): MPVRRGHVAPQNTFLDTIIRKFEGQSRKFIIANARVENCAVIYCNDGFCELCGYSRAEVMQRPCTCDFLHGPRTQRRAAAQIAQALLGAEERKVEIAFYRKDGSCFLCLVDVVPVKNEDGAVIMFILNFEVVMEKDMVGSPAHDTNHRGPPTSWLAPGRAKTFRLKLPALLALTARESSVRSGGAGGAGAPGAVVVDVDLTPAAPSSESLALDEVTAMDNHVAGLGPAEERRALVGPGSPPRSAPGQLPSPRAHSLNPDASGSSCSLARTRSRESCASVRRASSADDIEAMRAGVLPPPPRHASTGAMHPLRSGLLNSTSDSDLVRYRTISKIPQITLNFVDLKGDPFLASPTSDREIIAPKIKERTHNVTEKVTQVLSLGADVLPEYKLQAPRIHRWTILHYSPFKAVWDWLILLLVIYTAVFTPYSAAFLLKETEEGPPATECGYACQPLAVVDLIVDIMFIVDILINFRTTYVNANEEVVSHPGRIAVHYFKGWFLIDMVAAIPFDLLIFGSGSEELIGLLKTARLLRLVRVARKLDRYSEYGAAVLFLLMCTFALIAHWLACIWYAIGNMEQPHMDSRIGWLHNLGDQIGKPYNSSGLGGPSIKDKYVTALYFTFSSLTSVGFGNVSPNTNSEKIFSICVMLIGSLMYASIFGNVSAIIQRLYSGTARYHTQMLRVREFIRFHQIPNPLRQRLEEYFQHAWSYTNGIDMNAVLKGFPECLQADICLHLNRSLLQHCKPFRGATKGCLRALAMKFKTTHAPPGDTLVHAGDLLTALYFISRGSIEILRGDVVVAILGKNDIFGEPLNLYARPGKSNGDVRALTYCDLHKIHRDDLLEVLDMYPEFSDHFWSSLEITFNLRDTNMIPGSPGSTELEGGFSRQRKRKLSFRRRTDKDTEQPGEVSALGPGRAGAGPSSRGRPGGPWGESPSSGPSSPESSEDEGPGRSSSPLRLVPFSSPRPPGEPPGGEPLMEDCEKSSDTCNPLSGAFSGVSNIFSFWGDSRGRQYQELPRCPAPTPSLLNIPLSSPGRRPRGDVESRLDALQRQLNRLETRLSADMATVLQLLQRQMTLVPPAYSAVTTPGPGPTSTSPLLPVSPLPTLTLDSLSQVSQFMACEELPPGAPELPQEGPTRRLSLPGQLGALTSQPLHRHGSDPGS
# Outline: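 hERG K+ current recorded by automated whole-cell patch clamp in CHO cells stably expressing hERG. Concentrations tested up to a maximum of 33 μM.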
# [10] = biological target: Cytochrome P450 2C19 (Homo sapiens, UniProt P33261); test: Inhibition of CYP2C19 in human liver microsomes assessed as reduction in 4-hydroxymephenytoin metabolite formation incubated for 30 mins in presence of NADPH by LC-MS/MS analysis; type: ADME, Microsome
# Sequence of Cytochrome P450 2C19 (P33261 whole entry): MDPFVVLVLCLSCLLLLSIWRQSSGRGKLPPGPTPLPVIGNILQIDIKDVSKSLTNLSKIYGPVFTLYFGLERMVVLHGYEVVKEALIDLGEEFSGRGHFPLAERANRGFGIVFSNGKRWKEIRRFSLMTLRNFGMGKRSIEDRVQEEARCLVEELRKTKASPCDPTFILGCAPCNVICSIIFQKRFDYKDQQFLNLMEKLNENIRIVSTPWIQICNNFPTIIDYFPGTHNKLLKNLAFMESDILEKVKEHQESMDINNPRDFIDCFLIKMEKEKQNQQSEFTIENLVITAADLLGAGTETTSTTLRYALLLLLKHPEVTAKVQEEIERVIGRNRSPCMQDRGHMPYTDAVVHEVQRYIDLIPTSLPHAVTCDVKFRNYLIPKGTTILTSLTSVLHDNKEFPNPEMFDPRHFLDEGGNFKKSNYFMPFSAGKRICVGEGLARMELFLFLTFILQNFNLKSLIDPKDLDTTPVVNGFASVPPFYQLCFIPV
# [11] = biological target: Cytochrome P450 3A4 (Homo sapiens, UniProt P08684); test: Inhibition of CYP3A4 in human liver microsomes assessed as reduction in 6beta-hydroxytestosterone metabolite formation using testosterone as substrate incubated for 30 mins in presence of NADPH by LC-MS/MS analysis; type: ADME, Microsome
# Sequence of Cytochrome P450 3A4 (P08684 whole entry): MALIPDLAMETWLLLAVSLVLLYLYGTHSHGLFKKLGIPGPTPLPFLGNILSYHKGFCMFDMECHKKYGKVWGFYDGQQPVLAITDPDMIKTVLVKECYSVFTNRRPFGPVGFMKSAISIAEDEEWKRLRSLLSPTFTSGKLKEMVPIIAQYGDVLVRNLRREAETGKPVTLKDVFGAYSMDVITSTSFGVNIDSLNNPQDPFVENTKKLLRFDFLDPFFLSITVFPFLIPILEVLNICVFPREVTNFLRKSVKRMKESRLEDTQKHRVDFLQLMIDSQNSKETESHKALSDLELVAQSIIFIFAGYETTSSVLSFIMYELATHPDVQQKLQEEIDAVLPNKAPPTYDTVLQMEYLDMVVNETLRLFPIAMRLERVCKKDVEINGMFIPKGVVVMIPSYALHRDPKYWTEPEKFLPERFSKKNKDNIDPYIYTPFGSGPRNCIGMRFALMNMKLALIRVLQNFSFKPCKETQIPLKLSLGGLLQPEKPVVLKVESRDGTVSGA
# [12] = biological target: Cytochrome P450 2C8 (Homo sapiens, UniProt P10632); test: Inhibition of CYP2C8 in human liver microsomes assessed as reduction in 6 alpha-hydroxypaclitaxel metabolite formation incubated for 30 mins in presence of NADPH by LC-MS/MS analysis; type: ADME, Microsome
# Sequence of Cytochrome P450 2C8 (P10632 whole entry): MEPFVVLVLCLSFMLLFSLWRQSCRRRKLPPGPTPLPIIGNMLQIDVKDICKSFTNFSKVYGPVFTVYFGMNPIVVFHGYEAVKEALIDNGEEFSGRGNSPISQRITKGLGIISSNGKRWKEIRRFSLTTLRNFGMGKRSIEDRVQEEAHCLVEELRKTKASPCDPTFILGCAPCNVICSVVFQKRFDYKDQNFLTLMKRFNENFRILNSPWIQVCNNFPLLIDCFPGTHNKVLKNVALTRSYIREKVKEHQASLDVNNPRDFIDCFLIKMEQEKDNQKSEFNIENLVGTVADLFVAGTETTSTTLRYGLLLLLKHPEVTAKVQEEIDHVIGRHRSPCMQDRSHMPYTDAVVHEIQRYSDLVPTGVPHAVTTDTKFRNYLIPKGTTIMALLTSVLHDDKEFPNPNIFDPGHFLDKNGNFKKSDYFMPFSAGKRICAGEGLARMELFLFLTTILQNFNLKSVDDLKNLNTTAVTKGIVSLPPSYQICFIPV
# [13] = Oral bioavailability in Beagle dog at 1 mg/kg measured upto 24 hrs by LC-MS analysis; type: ADME, organism-based, Canis lupus familiaris; conditions: in vivo
# [14] = biological target: Tryptase (Homo sapiens, UniProt Q9BZJ3+Q15661+Q9NRR2); test: Inhibition of human tryptase preincubated for 5 mins followed by substrate addition by fluorometer analysis; type: protein assay
# Outline: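 Human proteases, typically purified from plasma, preincubated with compound for 5 min. A protease-specific fluorogenic substrate was then added and cleavage followed kinetically on a fluorometer. IC50 from a four-parameter logistic fit to the normalized rate of fluorescence increase.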
# [15] = Clearance in Sprague-Dawley rat assessed as liver blood flow at 1 mg/kg, iv measured upto 24 hrs by LC-MS analysis; type: ADME, organism-based; conditions: in vivo; outline: as §1
# [16] = biological target: Plasminogen (Homo sapiens, UniProt P00747); test: Inhibition of human plasmin preincubated for 5 mins followed by substrate addition by fluorometer analysis; outline: as §2
# Sequence of Plasminogen (P00747 97-580 limits assumed): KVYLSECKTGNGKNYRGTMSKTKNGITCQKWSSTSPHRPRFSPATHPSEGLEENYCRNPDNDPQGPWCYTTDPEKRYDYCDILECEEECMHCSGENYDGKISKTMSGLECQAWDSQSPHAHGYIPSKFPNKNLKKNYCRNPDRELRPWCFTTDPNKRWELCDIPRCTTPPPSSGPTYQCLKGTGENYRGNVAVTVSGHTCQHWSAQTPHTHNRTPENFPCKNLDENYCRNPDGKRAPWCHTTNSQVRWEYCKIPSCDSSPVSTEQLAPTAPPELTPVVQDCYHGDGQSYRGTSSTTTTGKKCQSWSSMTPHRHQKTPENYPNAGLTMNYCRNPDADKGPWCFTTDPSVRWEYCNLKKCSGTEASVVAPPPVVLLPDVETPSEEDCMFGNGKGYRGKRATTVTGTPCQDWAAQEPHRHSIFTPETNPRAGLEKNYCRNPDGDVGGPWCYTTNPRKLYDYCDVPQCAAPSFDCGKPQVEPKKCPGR
# Sequence of Plasminogen (P00747 581-810 limits assumed): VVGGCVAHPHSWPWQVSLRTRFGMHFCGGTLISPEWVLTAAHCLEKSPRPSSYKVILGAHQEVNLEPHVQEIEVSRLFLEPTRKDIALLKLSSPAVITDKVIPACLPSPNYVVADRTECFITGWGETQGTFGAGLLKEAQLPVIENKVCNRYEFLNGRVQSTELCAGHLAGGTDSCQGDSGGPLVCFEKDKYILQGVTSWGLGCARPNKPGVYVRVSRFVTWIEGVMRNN
# [17] = biological target: Beta-secretase 1 (Homo sapiens, UniProt P56817); test: Inhibition of human beta-secretase 1 preincubated for 5 mins followed by substrate addition by fluorometer analysis
# [18] = biological target: Cytochrome P450 2D6 (Homo sapiens, UniProt P10635); test: Inhibition of CYP2D6 in human liver microsomes assessed as reduction in dextrorphan metabolite formation incubated for 30 mins in presence of NADPH by LC-MS/MS analysis; type: ADME, Microsome
# [19] = Thermodynamic solubility of the compound in FaSSIF at 1 mg/ml at pH 6.5 measured after 4 hrs; type: physicochemical; conditions: simulated gi fluid, pH 6.5, 4 h
# Outline: (§3)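 Compound (nominal 1 or 100 mg/mL as free base) added to biorelevant medium preheated to 37 °C: FaSSGF at pH 1.6 or FaSSIF at pH 6.5. Vortexed, then shaken 4 h at 37 °C (~500 rpm). Centrifuged at 15000g for 10 min at 37 °C. Supernatant diluted and quantified against calibration standards. Crystalline material used where stated.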
# [20] = biological target: Cathepsin G (Homo sapiens, UniProt P08311); test: Inhibition of human Cathepsin G preincubated for 5 mins followed by substrate addition by fluorometer analysis; outline: as §2
# Sequence of Cathepsin G (P08311 whole entry): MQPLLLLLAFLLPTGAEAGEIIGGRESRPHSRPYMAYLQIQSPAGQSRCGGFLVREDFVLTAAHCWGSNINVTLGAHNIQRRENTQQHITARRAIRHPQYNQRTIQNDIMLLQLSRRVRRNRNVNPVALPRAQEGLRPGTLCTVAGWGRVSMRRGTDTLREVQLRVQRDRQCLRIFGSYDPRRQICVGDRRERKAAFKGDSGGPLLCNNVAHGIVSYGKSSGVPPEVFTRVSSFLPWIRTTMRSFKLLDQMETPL
# [21] = Metabolic stability in human liver microsomes assessed as intrinsic clearance per mg of protein measured upto 60 mins in presence of NADPH regenerating system by LC-MS/MS analysis; type: ADME, Microsome; conditions: microsomes, 1 h
# [22] = Thermodynamic solubility of the compound in FaSSIF at 1 mg/ml at pH 6.5 using crystalline form of sample measured after 4 hrs; type: physicochemical; conditions: simulated gi fluid, pH 6.5, 4 h; outline: as §3
# [23] = Genotoxicity in Salmonella typhimurium by non-GLP bacterial mutagenicity Ames test; type: toxicity; conditions: salmonella enterica subsp. enterica serovar typhimurium
# [24] = Clearance in Sprague-Dawley rat blood at 1 mg/kg, iv measured upto 24 hrs by LC-MS analysis; type: ADME, organism-based; conditions: whole blood; outline: as §1
smiles,measurement,setting,value
COCc1nn(Cc2ccc(Cn3ccccc3=O)cc2)cc1C(=O)NCc1nccc(OC)c1F [SEBETRALSTAT],IC50,[1],> 25 µM
same,IC50,[2],> 10 µM
same,LBF,[3],33%
same,IC50,[4],> 40 µM
same,Therm_solubility,[5],11000 µg/mL
same,F,[6],82%
same,IC50,[7],> 40 µM
same,clearance,[8],10.9 mL/min/kg
same,IC50,[9],> 33 µM
same,IC50,[10],> 25 µM
same,IC50,[11],> 25 µM
same,IC50,[12],> 25 µM
same,F,[13],34%
same,IC50,[14],> 10 µM
same,LBF,[15],26%
same,IC50,[16],> 40 µM
same,IC50,[17],> 10 µM
same,IC50,[18],> 25 µM
same,Therm_solubility,[19],220 µg/mL
same,IC50,[20],> 10 µM
same,microsomal intrinsic clearance,[21],14 µL/min
same,Therm_solubility,[22],110 µg/mL
same,Activity,[23],Non-Toxic
same,clearance,[24],20.9 mL/min/kg

# From ChEMBL document CHEMBL5108074 (J Med Chem, 2022)
